Active and inactive are the calls of the source. The rule behind the calls is not given here.
Key:
MDA-MB-231 [1] = assay: Antiproliferative activity against human MDA-MB-231 cells assessed as reduction in cell viability incubated for 72 hrs by MTT assay; assay type: functional, cell-based; conditions: MDA-MB-231, 72 h
Method in brief: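 MTT viability assay. ATCC cell lines were grown in designated medium with 10% FBS at 37 °C, 5% CO2. Cells seeded at 1500−30000 per well and incubated 24 h, then exposed to compound (0−10 μg/mL) for 72 h. MTT added for 2−4 h. Formazan dissolved in DMSO (adherent) or acidified SDS overnight (suspension), absorbance read at 570 nm. Triplicates; IC50 calculated.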

MDA-MB-231 [2] = assay: Antitumor activity against human MDA-MB-231 cells xenografted in SCID mouse assessed as tumor growth inhibition at 40 mg/kg, po qd for 15 days and measured every 3 days; assay type: functional; conditions: MDA-MB-231, po, 360 h, time 15 day
Method in brief: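 SCID mice (5−6 weeks) injected subcutaneously with 100 μL of cells at 5 × 10^7/mL. At 150−200 mm3 mice randomized, 6 per group. Oral compounds given in water with 25% PEG400 plus 5% DMSO; paclitaxel given 10 mg/kg/week iv. Tumor volume a×b²/2 and body weight measured every 3 days. Inhibition rate (c−d)/c×100% against vehicle control.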

[3] = molecular target: Platelet-derived growth factor receptor beta (Homo sapiens, UniProt P09619); assay: Inhibition of human recombinant PDGFRbeta (557 to end residues) using poly(Glu, Tyr)4:1 as substrate incubated for 40 mins in presence of [gamma33P-ATP] by radiometric scintillation counting analysis
Chain of Platelet-derived growth factor receptor beta (P09619 whole entry): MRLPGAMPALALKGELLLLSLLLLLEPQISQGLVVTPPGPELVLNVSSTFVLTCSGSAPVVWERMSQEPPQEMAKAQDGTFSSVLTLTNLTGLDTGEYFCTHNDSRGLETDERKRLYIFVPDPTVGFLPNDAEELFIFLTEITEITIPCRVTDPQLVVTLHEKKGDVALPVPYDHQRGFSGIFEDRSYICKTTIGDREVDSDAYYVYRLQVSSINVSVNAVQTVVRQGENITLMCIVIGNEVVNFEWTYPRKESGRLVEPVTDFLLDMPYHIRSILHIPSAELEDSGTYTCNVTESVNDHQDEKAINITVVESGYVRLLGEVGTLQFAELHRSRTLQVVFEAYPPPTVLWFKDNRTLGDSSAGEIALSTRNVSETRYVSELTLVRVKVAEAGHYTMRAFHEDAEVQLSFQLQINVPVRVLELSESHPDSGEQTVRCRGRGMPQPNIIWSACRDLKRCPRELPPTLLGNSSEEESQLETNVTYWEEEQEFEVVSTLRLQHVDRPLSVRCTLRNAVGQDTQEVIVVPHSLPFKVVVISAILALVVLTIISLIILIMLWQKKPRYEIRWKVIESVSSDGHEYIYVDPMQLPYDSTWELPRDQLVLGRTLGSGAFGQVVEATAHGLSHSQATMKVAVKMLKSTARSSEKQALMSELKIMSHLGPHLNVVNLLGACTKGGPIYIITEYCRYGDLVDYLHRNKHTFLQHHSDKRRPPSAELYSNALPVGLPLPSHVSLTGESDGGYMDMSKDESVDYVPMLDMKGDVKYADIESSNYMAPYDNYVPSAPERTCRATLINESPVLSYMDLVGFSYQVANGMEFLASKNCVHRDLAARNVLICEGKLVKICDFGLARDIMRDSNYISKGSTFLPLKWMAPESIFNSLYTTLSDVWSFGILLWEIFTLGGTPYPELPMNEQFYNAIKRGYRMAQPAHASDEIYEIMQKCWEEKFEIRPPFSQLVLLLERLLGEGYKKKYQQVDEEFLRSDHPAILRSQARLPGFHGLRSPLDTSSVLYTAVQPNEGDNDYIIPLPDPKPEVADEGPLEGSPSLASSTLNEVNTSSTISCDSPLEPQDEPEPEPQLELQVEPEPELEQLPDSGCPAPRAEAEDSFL

MDA-MB-231 [4] = assay: Induction of apoptosis in human MDA-MB-231 cells assessed as necrotic cells at 0.01 uM incubated for 24 hrs by annexin V-FITC and propidium iodide staining based flow cytometry analysis (reference value: 0.2 %); assay type: functional
MDA-MB-231 [5] = assay: Induction of apoptosis in human MDA-MB-231 cells assessed as live cells at 0.01 uM incubated for 24 hrs by annexin V-FITC and propidium iodide staining based flow cytometry analysis (reference value: 96.95 %); assay type: functional
MDA-MB-231 [6] = assay: Induction of apoptosis in human MDA-MB-231 cells assessed as live cells at 0.1 uM incubated for 24 hrs by annexin V-FITC and propidium iodide staining based flow cytometry analysis (reference value: 96.95 %); assay type: functional
[7] = molecular target: Proto-oncogene tyrosine-protein kinase Src (Homo sapiens) (UniProt P12931); assay: Inhibition of Src in human MDA-MB-231 cells assessed as reduction in phosphorylation of Src incubated for 20 hrs by Western blot analysis; assay type: cell-based
Chain of Proto-oncogene tyrosine-protein kinase Src (Homo sapiens) (P12931 2-536 limits assumed): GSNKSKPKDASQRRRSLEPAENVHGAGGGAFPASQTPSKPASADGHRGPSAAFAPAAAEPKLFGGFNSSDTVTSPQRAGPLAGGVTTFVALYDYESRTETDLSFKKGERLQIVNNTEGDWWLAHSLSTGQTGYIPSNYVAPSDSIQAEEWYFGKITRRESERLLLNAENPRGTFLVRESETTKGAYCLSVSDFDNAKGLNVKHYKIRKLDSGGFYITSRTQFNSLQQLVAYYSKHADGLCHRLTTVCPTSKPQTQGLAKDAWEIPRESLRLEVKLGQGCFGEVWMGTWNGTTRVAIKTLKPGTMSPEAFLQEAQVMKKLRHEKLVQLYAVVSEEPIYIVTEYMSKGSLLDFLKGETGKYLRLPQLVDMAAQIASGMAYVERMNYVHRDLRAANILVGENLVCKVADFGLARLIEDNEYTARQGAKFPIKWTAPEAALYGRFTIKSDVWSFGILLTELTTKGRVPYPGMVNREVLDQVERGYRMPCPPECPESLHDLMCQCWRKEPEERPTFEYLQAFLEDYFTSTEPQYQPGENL
Method in brief: (§1)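 MDA-MB-231 cells treated with a series of concentrations for 20 h at 37 °C. Cells washed with ice-cold saline and lysed in RIPA buffer with protease cocktail. Lysates cleared at 12000 rpm for 10 min at 4 °C and protein quantified by Bradford. Equal protein separated by SDS-PAGE, transferred to PVDF and probed with antibodies.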

[8] = molecular target: Proto-oncogene tyrosine-protein kinase Src (Homo sapiens) (UniProt P12931); assay: Inhibition of Src in human MDA-MB-231 cells assessed as inhibition of FAK phosphorylation at 0.1 to 0.3 uM incubated for 20 hrs by Western blot analysis; assay type: cell-based; conditions: dose 0.1-0.3 µM; method in brief: as §1
Mus musculus = assay: Reduction in CD31 expression in tumor tissue of SCID mouse xenografted with human MDA-MB-231 cells at 40 mg/kg, po QD for 21 days by immunohistochemical analysis; assay type: functional, organism-based; conditions: dose 40.0 mg/kg/day, time 21.0 day
Method in brief: (§2)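 SCID mice carried subcutaneous MDA-MB-231 xenografts (5 × 10^6 cells in 100 μL). Oral dosing in water with 25% PEG400 and 5% DMSO began at 150–200 mm3. Tumours were removed at the end of study, formalin-fixed and paraffin-embedded, then immunostained.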

MDA-MB-231 [9] = assay: Inhibition of tumor mitotic index in SCID mouse xenografted with human MDA-MB-231 cells assessed as reduction in Ki67 expression at 40 mg/kg, po QD for 21 days by immunohistochemical staining analysis; assay type: functional, organism-based; conditions: dose 40.0 mg/kg/day, time 21.0 day; method in brief: as §2

Cc1ccc(NC(=O)c2ccc(C)c(C(F)(F)F)c2)cc1C#Cc1nn([C@H]2CC[C@H](O)CC2)c2ncnc(N)c12 showed an IC50 (MDA-MB-231 [1]) of 30 nM, an inhibition in vivo at 40 mg/kg/day (MDA-MB-231 [2]) of 96.2% and an IC50 [3] greater than 10000 nM. The Activity (MDA-MB-231 [4]) was 0.42%, the Activity (MDA-MB-231 [5]) was 91.3% and the Activity (MDA-MB-231 [6]) was 67.94%. The inhibition [7] was “Dose-dependent effect”, the inhibition [8] was “Active” and the inhibition (Mus musculus) was “Active”. The inhibition (MDA-MB-231 [9]) was “Active”.
